Measurements published in ChEMBL document CHEMBL2169880, “Synthesis of C-Pseudonucleosides Bearing Thiazolidin-4-one as a Novel Potential Immunostimulating Agent” (2011).
Calls of active or inactive are those of the source. The rule behind the calls is not given here.

Legend:
[1] = Immunostimulating activity in BALb/c mouse splenocytes assessed as increase in concanavalin A-induced cell proliferation at 25 uM after 72 hrs by MTT assay; type: functional, Splenocyte
Procedure, shortened: (§1)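 Mouse splenocytes co-treated with concanavalin A and compound at 5, 10, 25, 50 or 100 μM. Incubated 72 h at 37 °C under 5% CO₂, then proliferation read by MTT. Result expressed as % increase relative to Con A alone. Means ± SEM of at least three independent experiments.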

T-cell [2] = assay: Immunostimulating activity in BALb/c mouse CD8+ T cells at 50 uM after 72 hrs by […]; type: functional, cell-based
Procedure, shortened: (§2)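 CD3+, CD4+ and CD8+ T cells and CD19+ B cells from splenocyte cultures quantified by flow cytometry. Compound at 5, 10 or 50 μM, compared with Con A-treated cells. Means ± SEM of at least three independent experiments.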

Splenocyte [3] = assay: Immunostimulating activity in concanavalin A-stimulated BALb/c mouse splenocytes assessed as increase in IL2 secretion at 50 uM after 72 hrs by ELISA; type: functional
Procedure, shortened: (§3)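 IL-4, IL-2 and IFN-γ measured by mouse ELISA in supernatants of total splenocyte cultures. Cultures contained concanavalin A (printed as 20 μM) plus compound at 5, 10 or 50 μM. Compared with Con A alone. Means ± SEM of at least three independent experiments.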

[4] = (§4) Immunostimulating activity in BALb/c mouse splenocytes assessed as increase in concanavalin A-induced cell proliferation at 5 uM after 72 hrs by MTT assay; type: functional, Splenocyte; procedure, shortened: as §1
B [5] = assay: Immunostimulating activity in BALb/c mouse CD19+ B cells at 50 uM after 72 hrs by MTT assay; type: functional, cell-based
[6] = Immunostimulating activity in BALb/c mouse splenocytes assessed as increase in concanavalin A-induced cell proliferation at 10 uM after 72 hrs by MTT assay; type: functional, Splenocyte; procedure, shortened: as §1
[7] = Immunostimulating activity in BALb/c mouse splenocytes assessed as increase in concanavalin A-induced cell proliferation at 100 uM after 72 hrs by MTT assay; type: functional, Splenocyte; procedure, shortened: as §1
Splenocyte [8] = assay: Immunostimulating activity in BALb/c mouse splenocytes assessed as cell proliferation at 5 to 100 uM after 72 hrs by MTT assay; type: functional, cell-based
Procedure, shortened: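 Mouse splenocytes exposed to compound without concanavalin A. Proliferation measured by MTT after 72 h at 37 °C, 5% CO₂.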

T-cell [9] = assay: Immunostimulating activity in BALb/c mouse CD4+ T cells at 50 uM after 72 hrs by MTT assay; type: functional, cell-based
Splenocyte [10] = assay: Immunostimulating activity in concanavalin A-stimulated BALb/c mouse splenocytes assessed as increase in IL4 secretion at 50 uM after 72 hrs by ELISA; type: functional; procedure, shortened: as §3
Splenocyte [11] = assay: Immunostimulating activity in concanavalin A-stimulated BALb/c mouse splenocytes assessed as increase in IFNgamma secretion at 50 uM after 72 hrs by ELISA; type: functional; procedure, shortened: as §3
[12] = Immunostimulating activity in BALb/c mouse splenocytes assessed as increase in concanavalin A-induced cell proliferation at 50 uM after 72 hrs by MTT assay; type: functional, Splenocyte; procedure, shortened: as §1
T-cell [13] = assay: Immunostimulating activity in BALb/c mouse CD3+ T cells at 50 uM after 72 hrs by […]; type: functional, cell-based; procedure, shortened: as §2
Splenocyte [14] = assay: Immunostimulating activity in concanavalin A-stimulated BALb/c mouse splenocytes assessed as increase in IL4 secretion at 5 uM after 72 hrs by ELISA; type: functional; procedure, shortened: as §3
T-cell [15] = assay: Immunostimulating activity in BALb/c mouse CD3+ T cells at 5 uM after 72 hrs by […]; type: functional, cell-based; procedure, shortened: as §2
[16] = Immunostimulating activity in BALb/c mouse splenocytes assessed as increase in LPS-induced cell proliferation at 5 uM after 72 hrs by MTT assay; type: functional, Splenocyte
Procedure, shortened: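 Splenocyte proliferation induced by LPS, with compound added at 5 μM. Reported as % increase over LPS-treated cells. Means ± SEM of at least three independent experiments.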

Splenocyte [17] = assay: Immunostimulating activity in concanavalin A-stimulated BALb/c mouse splenocytes assessed as increase in IFNgamma secretion at 5 uM after 72 hrs by ELISA; type: functional, cell-based; procedure, shortened: as §3
B [18] = assay: Immunostimulating activity in BALb/c mouse CD19+ B cells at 5 uM after 72 hrs […]; type: functional, cell-based; procedure, shortened: as §2
T-cell [19] = assay: Immunostimulating activity in BALb/c mouse CD8+ T cells at 5 uM after 72 hrs […]; type: functional, cell-based; procedure, shortened: as §2
T-cell [20] = assay: Immunostimulating activity in BALb/c mouse CD4+ T cells at 5 uM after 72 hrs by MTT assay; type: functional, cell-based
Splenocyte [21] = assay: Immunostimulating activity in concanavalin A-stimulated BALb/c mouse splenocytes assessed as increase in IL2 secretion at 5 uM after 72 hrs by ELISA; type: functional; procedure, shortened: as §3
Splenocyte [22] = assay: Immunostimulating activity in concanavalin A-stimulated BALb/c mouse splenocytes assessed as increase in IFNgamma secretion at 10 uM after 72 hrs by ELISA; type: functional; procedure, shortened: as §3
Splenocyte [23] = assay: Immunostimulating activity in concanavalin A-stimulated BALb/c mouse splenocytes assessed as increase in IL2 secretion at 10 uM after 72 hrs by ELISA; type: functional; procedure, shortened: as §3
T-cell [24] = assay: Immunostimulating activity in BALb/c mouse CD3+ T cells at 10 uM after 72 hrs by MTT assay; type: functional, cell-based
T-cell [25] = assay: Immunostimulating activity in BALb/c mouse CD4+ T cells at 10 uM after 72 hrs by […]; type: functional, cell-based; procedure, shortened: as §2
Splenocyte [26] = assay: Immunostimulating activity in concanavalin A-stimulated BALb/c mouse splenocytes assessed as increase in IL4 secretion at 10 uM after 72 hrs by ELISA; type: functional; procedure, shortened: as §3
B [27] = assay: Immunostimulating activity in BALb/c mouse CD19+ B cells at 10 uM after 72 hrs by MTT assay; type: functional, cell-based
T-cell [28] = assay: Immunostimulating activity in BALb/c mouse CD8+ T cells at 10 uM after 72 hrs by MTT assay; type: functional, cell-based
Splenocyte [29] = assay: as §4; type: functional; procedure, shortened: as §1

CN1C(=O)CS[C@@H]1[C@H]1O[C@H](CO)[C@@H](O)[C@@H]1O
Activity [1]: 91%
Activity (T-cell [2]): inactive
Activity (Splenocyte [3]): 37%
Activity [4]: 111%
Activity (B [5]): inactive
Activity [6]: 98%
Activity [7]: 230%
Activity (Splenocyte [8]): inactive
Activity (T-cell [9]): Active
Activity (Splenocyte [10]): 42%
Activity (Splenocyte [11]): 30%
Activity [12]: 327%
Activity (T-cell [13]): Active

O=C1CS[C@H]([C@H]2O[C@H](CO)[C@@H](O)[C@@H]2O)N1c1ccccc1
Activity (Splenocyte [14]): 41%
Activity (T-cell [15]): Active
Activity [16]: 238%
Activity (Splenocyte [17]): inactive
Activity [1]: <50%
Activity (B [18]): Active
Activity [4]: 166%
Activity (T-cell [19]): inactive
Activity [6]: <50%
Activity (T-cell [20]): Active
Activity (Splenocyte [21]): 138%
Activity (Splenocyte [8]): inactive
Activity [12]: 171%

CN1C(=O)CS[C@H]1[C@H]1O[C@H](CO)[C@@H](O)[C@@H]1O
Activity [1]: 138%
Activity (Splenocyte [22]): 21%
Activity (Splenocyte [23]): 78%
Activity [4]: 28%
Activity (T-cell [24]): Active
Activity [6]: 290%
Activity (T-cell [25]): Active
Activity [7]: 245%
Activity (Splenocyte [26]): 43%
Activity (B [27]): inactive
Activity (Splenocyte [8]): inactive
Activity [12]: 35%
Activity (T-cell [28]): inactive

CCCCCCCCN1C(=O)CS[C@@H]1[C@H]1O[C@H](CO)[C@@H](O)[C@@H]1O
Activity [1]: <50%
Activity [4]: <50%
Activity [6]: <50%
Activity [7]: <50%
Activity [12]: <50%

CCCCCCCCCCCCCCCCCCN1C(=O)CS[C@H]1[C@H]1O[C@H](CO)[C@@H](O)[C@@H]1O
Activity [1]: <50%
Activity [4]: <50%
Activity [6]: <50%
Activity [7]: <50%
Activity [12]: <50%

CCCCCCCCN1C(=O)CS[C@H]1[C@H]1O[C@H](CO)[C@@H](O)[C@@H]1O
Activity [1]: <50%
Activity [4]: <50%
Activity [6]: <50%
Activity [7]: <50%
Activity [12]: <50%

CCCCN1C(=O)CS[C@H]1[C@H]1O[C@H](CO)[C@@H](O)[C@@H]1O
Activity [1]: <50%
Activity [4]: <50%
Activity [6]: <50%
Activity [7]: <50%
Activity [12]: <50%

O=C1CS[C@@H]([C@H]2O[C@H](CO)[C@@H](O)[C@@H]2O)N1c1ccccc1
Activity (Splenocyte [14]): 39%
Activity (T-cell [15]): Active
Activity [16]: 117%
Activity (Splenocyte [17]): inactive
Activity [1]: <50%
Activity (B [18]): Active
Activity (Splenocyte [29]): Active
Activity (T-cell [19]): inactive
Activity [6]: <50%
Activity [7]: <50%
Activity (T-cell [20]): Active
Activity (Splenocyte [21]): 99%
Activity (Splenocyte [8]): inactive
Activity [12]: <50%

CCCCCCCCCCCCCCCCCCN1C(=O)CS[C@@H]1[C@H]1O[C@H](CO)[C@@H](O)[C@@H]1O
Activity [1]: <50%
Activity [4]: <50%
Activity [6]: <50%
Activity [7]: <50%
Activity [12]: <50%

CCCCN1C(=O)CS[C@@H]1[C@H]1O[C@H](CO)[C@@H](O)[C@@H]1O
Activity [1]: <50%
Activity [4]: <50%
Activity [6]: <50%
Activity [7]: <50%
Activity [12]: <50%
